Insulin prom act: activators of insulin promoter-driven GFP, primary screen, imaging, TRM-6 cells, eGFP reporter, cell count | plate-scaled: unstimulated 0, stimulated control 100 | 130,000 tested, 0.81% active | activation, % at 2 µM;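 active = activation at 2 µM above a set limit, confirmed on inspection of the cell images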;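 note: share of cells whose green reporter signal exceeds an intensity cutoff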
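Material: Human fetal islet-derived TRM-6 cells with tamoxifen-inducible insulin promoter–eGFP reporter | Medium: Low-glucose (5.5 mM) medium with tamoxifen | Probe or stimulus: Tamoxifen inducer, 0.75 µM, in seeding medium | Schedule: Tamoxifen pre-incubation 15 h overnight, then compound exposure 48 h at 37 °C | Detection: High-content imaging of fixed cells with Hoechst nuclear stain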
* = called active by the depositor. The entries come from a sample that favours hits as a whole.

Screening CCc1nnc(NC(=O)C2COc3ccccc3O2)s1 (stereo unspecified) returned Insulin prom act -5.4.
For CCOc1cc(N2CCOCC2)c(OCC)cc1NC(=O)c1ccc(NC(C)=O)cc1 the results were Insulin prom act -7.3.
`O=C(c1ccccc1-c1ccccc1)N1CCCC1` gave Insulin prom act 520.0*.
`O=C(CSc1nnc(SCc2cccc3ccccc23)s1)N/N=C/C=C/c1ccccc1[N+](=O)[O-]` gave Insulin prom act 0.0.
Cc1ccc(NC(=O)COC(=O)Cn2cnc3c2c(=O)n(C)c(=O)n3C)c(Cl)c1 was read as Insulin prom act 0.0.
COc1cc2cc(C(=O)O)[nH]c2c(OC)c1OC was read as Insulin prom act -9.4.
For CN1CC=C2C(C#N)=C(N)C(C#N)(C#N)[C@H](c3cccs3)[C@H]2C1 the results were Insulin prom act 107.9.
`CC(C)(C)N(C(=O)Cn1nnc(-c2ccc(F)cc2)n1)C(C(=O)NC1CCCC1)c1ccncc1` (stereo unspecified) gave Insulin prom act 132.4.
`O=C(c1ccccc1)N1CCCCC(S(=O)(=O)c2ccc3ccccc3c2)C1=O` (stereo unspecified) gave Insulin prom act 3.6.
Screening CCN(CC)C(=O)CSc1nc(C)cc(C)n1 returned Insulin prom act 0.0.
Screening O=C(c1cccn2c(=O)c3cc(Cl)ccc3nc12)N1CCN(Cc2ccc3c(c2)OCO3)CC1 returned Insulin prom act -9.1.
Screening CCn1c(SCC(=O)NCc2cccs2)nc2c1c(=O)n(C)c(=O)n2C returned Insulin prom act -8.8.
For CCc1ccc(NC(=O)c2noc3c2CCC3)cc1 the results were Insulin prom act 7.7.
O=C(Nc1ccccc1)/C(=C1\CCCN1)[N+](=O)[O-] was read as Insulin prom act -9.5.
`N#C/C(=C\C1=C(N2CCOCC2)C(=C/c2cccc([N+](=O)[O-])c2)/CC1)C(=O)Nc1ccccc1F` gave Insulin prom act 614.3*.
O=C(COc1ccc([N+](=O)[O-])cc1)N/N=C/c1cc([N+](=O)[O-])ccc1N1CCOCC1 was read as Insulin prom act 148.4.
Screening CCOC(=O)C1CCN(CC(=O)N(CC(C)C)c2c(N)n(CC(C)C)c(=O)[nH]c2=O)CC1 returned Insulin prom act -3.7.
Screening CCC(C)(C)NC(=O)C(c1ccco1)N(C(=O)Cn1nnc2ccccc21)c1ccc2c(c1)OCO2 (stereo unspecified) returned Insulin prom act 83.3*.
For CCC(C)(C)C1CCC2(CC1)NC(CO)(CO)CO2 (stereo unspecified) the results were Insulin prom act -100.0.
For COc1ccc(NC(=O)C2CSC3c4ccccc4C(=O)N23)cc1 (stereo unspecified) the results were Insulin prom act -42.5.
`c1ccc(CC2CCN(C3=Nc4cccc5cccc3c45)CC2)cc1` gave Insulin prom act 82.9*.
O=C1/C(=C/c2ccc(F)cc2)CCC1C1CCCC1 (stereo unspecified) was read as Insulin prom act 441.7*.
For O=C1c2cccnc2C(=O)N1Cc1ccccc1 the results were Insulin prom act -12.5.
CN1C(=O)CC(C(=O)O)SC1=Nc1ccc(F)cc1 (stereo unspecified) was read as Insulin prom act 425.0*.
Screening CCC(=O)Nc1ccc(Oc2ccc(NC(=O)CC)c(NC(=O)CC)c2)cc1 returned Insulin prom act -7.1.
For COc1ccc2[nH]c(=O)c(CN(C(C)=O)c3cccc(C)c3)cc2c1 the results were Insulin prom act -90.9.
Screening O=C(Nc1nc2ccccc2[nH]1)c1ccc(Br)o1 returned Insulin prom act -8.1.
`Cc1nc2ccccn2c1C(=O)NCC(C)C` gave Insulin prom act 0.0.
CCOc1ccc(N2C(=O)CC(N(CCc3ccc(OC)cc3)C(=O)/C=C/C(=O)O)C2=O)cc1 (stereo unspecified) was read as Insulin prom act 105.6.
For CCOc1ccc2c(c1)C(C)=CC(C)(C)N2C(=O)Nc1ccccc1 the results were Insulin prom act 80.6*.
For N#CC1=C(N)Oc2n[nH]c(-c3cccs3)c2C1c1ccsc1 (stereo unspecified) the results were Insulin prom act 323.8.
Screening COc1ccc(C(=O)Nc2ccc3c4c(cccc24)CC3)cc1 returned Insulin prom act -100.0.
Screening O=C(Nc1ccc(S(=O)(=O)Nc2nccs2)cc1)C1CCCCC1 returned Insulin prom act 0.0.
For Cc1ccc(C(=O)NCCCN2CCOCC2)o1 the results were Insulin prom act 6.9.
CC(C)(C)c1ccc(C(=O)N2CCCCCC2=O)cc1 was read as Insulin prom act 584.6*.
CC(OC(=O)CN(C)S(=O)(=O)c1ccc(Cl)cc1)C(=O)Nc1cccc(Cl)c1 (stereo unspecified) was read as Insulin prom act 7.2.
For COCCNC(=O)Cn1c(=O)n(CCCCCC(=O)NCc2ccc3c(c2)OCO3)c(=O)c2sccc21 the results were Insulin prom act -72.2.
COc1cccc(N(CC(=O)NCCSc2ccc(Cl)cc2)S(C)(=O)=O)c1 was read as Insulin prom act 93.1*.
Screening COc1ccccc1NS(=O)(=O)/C=C/c1ccccc1 returned Insulin prom act 0.0.
`Cc1ccc(N(C(=O)Cn2nnc3ccccc32)C(C(=O)NCc2ccco2)c2ccc(C)o2)cc1` (stereo unspecified) gave Insulin prom act -7.7.
